Measurements pooled from the literature.

SMILES | test system | setting | AUC
CS(=O)(=O)CCC#N | human, plasma | oral, 300 mg, multiple doses, once daily | 260000 ng·h/mL
NS(=O)(=O)NCCNc1nonc1C(=NO)Nc1ccc(F)c(Br)c1 | human, plasma | oral, 50 mg, multiple doses, once daily, steady state, patients | 1.58 µM·h
COc1ccc(Oc2cc(N(C)CCOc3ccc(CC4SC(=O)NC4=O)cc3)ncn2)cc1 (stereo not drawn) | male human, plasma | oral, 0.5 mg, multiple doses, once daily, steady state | 333 ng·h/mL
C[C@@H](c1ccc2nccn2c1)n1nnc2ncc(-c3cnn(C)c3)nc21 | human, plasma | oral, 200 mg | 4010 ng·h/mL
CC(C)(C)OC[C@@H]1C(=O)NCCN1C(=O)C[C@H](N)Cc1cc(F)c(F)cc1F | male human, plasma | oral, 5 mg, multiple doses, steady state | 91.4 ng·h/mL
Cn1c(=O)oc2ccc(-c3ccc(C[C@@H](C#N)NC(=O)[C@@H]4CNCCCO4)cc3)cc21 | male human, plasma | oral, 5 mg, single dose, healthy volunteers | 0.915 µM·h
COc1cc(C(=O)NC2CCN(C)CC2)c(F)cc1Nc1ncc(C(F)(F)F)c(Oc2cccc3c2C(=O)N(C)C3)n1 | human, plasma | oral, 100 mg, multiple doses, once daily, steady state, patients | 16.3 µM·h
CS(=O)(=O)CCNCc1ccc(-c2ccc3ncnc(Nc4ccc(OCc5cccc(F)c5)c(Cl)c4)c3c2)o1 | human, serum | oral, 1250 mg, single dose, fed | 27300 ng·h/mL
Cc1ccc(C(=O)N(CCCN)[C@@H](c2oc3cc(Cl)ccc3c(=O)c2Cc2ccccc2)C(C)C)cc1 | human, plasma | intravenous, 2 mg/m², single dose, patients, infusion | 2520 ng·h/mL
